From ChEMBL document CHEMBL1140213, “Synthesis and structure-activity relationship studies of 2-(N-substituted)-aminobenzimidazoles as potent negative gating modulators ofsmall conductance Ca2+-activated K+ channels” (J Med Chem, 2008)
Calls of active or inactive are those of the source. The rule behind the calls is not given here.

Columns and labels:
[1] = molecular target: Small conductance calcium-activated potassium channel protein 3 (Rattus norvegicus, UniProt P70605); experiment: (§1) Inhibition of Wistar rat recombinant SK3 channel expressed in HEK293 cells by whole cell patch clamp technique; format: cell-based
Method in brief: (§2)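 Whole-cell patch clamp on HEK293 cells stably expressing rat SK3. Extracellular solution contains 4 mM K+. Pipette Ca2+ is buffered at 400 nM. Kd comes from single-concentration kinetics experiments (n = independent experiments), reported as mean ± SEM.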

[2] = molecular target: Small conductance calcium-activated potassium channel protein 3 (Rattus norvegicus) (UniProt P70605); experiment: as §1; format: cell-based; method in brief: as §2
[3] = Inhibition of human SK3 channel Q493A;D495A mutant expressed in HEK293 cells; format: cell-based
[4] = molecular target: T1, Small conductance calcium-activated potassium channel protein 3 (Homo sapiens, UniProt Q9UGI6); experiment: Inhibition of wild type human SK3 channel expressed in HEK293 cells at 300 nM by whole cell assay; format: cell-based
[5] = molecular target: T1, Small conductance calcium-activated potassium channel protein 3; experiment: Inhibition of wild type human SK3 channel expressed in HEK293 cells; format: cell-based
[6] = test system: HEK293; experiment: Inhibition of human SK3 channel Q493A;D495A mutant expressed in HEK293 cells at 300 nM by whole cell assay; format: cell-based
[7] = molecular target: T1, Small conductance calcium-activated potassium channel protein 3; experiment: Inhibition of wild type human SK3 channel expressed in HEK293 cells assessed as Ca2+ sensitivity by inside-out patch clamp technique; format: cell-based
Method in brief: (§3)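 Inside-out patches from HEK293 cells transiently transfected (lipofectamine) with hSK3 or hSK3(Q493A;D495A), recorded 2-4 days after transfection. Patches are exposed to a series of Ca2+-buffered solutions. Currents are normalized to the current induced by 10 µM Ca2+, and Hill fits give EC50(Ca2+) and nH. Mean ± SEM.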

[8] = Inhibition of human SK3 channel Q493A;D495A mutant expressed in HEK293 cells assessed as Ca2+ sensitivity by inside-out patch clamp technique; format: cell-based; method in brief: as §3
[9] = molecular target: Small conductance calcium-activated potassium channel protein 1 (Homo sapiens, UniProt Q92952); experiment: Inhibition of human SK1 channel by inside-out patch clamp technique
[10] = molecular target: T1, Small conductance calcium-activated potassium channel protein 3; experiment: Inhibition of human SK3 channel by inside-out patch clamp technique
[11] = molecular target: Small conductance calcium-activated potassium channel protein 2 (Homo sapiens, UniProt Q9H2S1); experiment: Inhibition of human SK2 channel by inside-out patch clamp technique
[12] = molecular target: T1, Small conductance calcium-activated potassium channel protein 3; experiment: Inhibition of human SK3 channel expressed in HEK293 cells assessed as Ca2+ induced current after drug wash out by whole cell patch clamp technique in presence of bicuculline methobromide; format: cell-based
Method in brief: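 Whole-cell SK3 current is measured every 5 s at 0 mV from voltage ramps (-120 to +30 mV). Pipette Ca2+ is buffered at 400 nM. Inhibition is followed to steady state (about 5 min) and then washed out. Bicuculline methobromide (100 µM) is applied for 20 s during the wash. Kd is fitted from the kinetics.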

Chain of Small conductance calcium-activated potassium channel protein 3 (Rattus norvegicus) (P70605 whole entry): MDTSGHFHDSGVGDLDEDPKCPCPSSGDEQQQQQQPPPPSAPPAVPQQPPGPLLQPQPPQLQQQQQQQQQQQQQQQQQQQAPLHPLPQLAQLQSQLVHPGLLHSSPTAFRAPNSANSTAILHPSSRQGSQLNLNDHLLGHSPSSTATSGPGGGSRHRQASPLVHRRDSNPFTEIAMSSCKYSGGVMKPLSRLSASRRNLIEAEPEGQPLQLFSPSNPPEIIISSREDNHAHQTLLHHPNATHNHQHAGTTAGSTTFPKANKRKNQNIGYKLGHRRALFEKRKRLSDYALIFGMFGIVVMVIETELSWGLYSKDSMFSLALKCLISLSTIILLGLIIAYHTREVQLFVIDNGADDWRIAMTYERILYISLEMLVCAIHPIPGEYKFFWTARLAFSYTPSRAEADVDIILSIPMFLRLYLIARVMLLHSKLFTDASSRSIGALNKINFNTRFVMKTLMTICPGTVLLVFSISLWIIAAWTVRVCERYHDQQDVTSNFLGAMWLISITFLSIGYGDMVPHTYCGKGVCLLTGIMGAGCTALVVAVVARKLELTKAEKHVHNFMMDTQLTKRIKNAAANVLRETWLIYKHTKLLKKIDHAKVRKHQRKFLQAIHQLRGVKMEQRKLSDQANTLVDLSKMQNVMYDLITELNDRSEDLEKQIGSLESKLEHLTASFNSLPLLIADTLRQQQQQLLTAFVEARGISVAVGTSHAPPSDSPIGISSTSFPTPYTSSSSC
Chain of Small conductance calcium-activated potassium channel protein 3 (Rattus norvegicus, UniProt P70605) (P70605 whole entry): as above
T1 sequence (Q9UGI6 whole entry): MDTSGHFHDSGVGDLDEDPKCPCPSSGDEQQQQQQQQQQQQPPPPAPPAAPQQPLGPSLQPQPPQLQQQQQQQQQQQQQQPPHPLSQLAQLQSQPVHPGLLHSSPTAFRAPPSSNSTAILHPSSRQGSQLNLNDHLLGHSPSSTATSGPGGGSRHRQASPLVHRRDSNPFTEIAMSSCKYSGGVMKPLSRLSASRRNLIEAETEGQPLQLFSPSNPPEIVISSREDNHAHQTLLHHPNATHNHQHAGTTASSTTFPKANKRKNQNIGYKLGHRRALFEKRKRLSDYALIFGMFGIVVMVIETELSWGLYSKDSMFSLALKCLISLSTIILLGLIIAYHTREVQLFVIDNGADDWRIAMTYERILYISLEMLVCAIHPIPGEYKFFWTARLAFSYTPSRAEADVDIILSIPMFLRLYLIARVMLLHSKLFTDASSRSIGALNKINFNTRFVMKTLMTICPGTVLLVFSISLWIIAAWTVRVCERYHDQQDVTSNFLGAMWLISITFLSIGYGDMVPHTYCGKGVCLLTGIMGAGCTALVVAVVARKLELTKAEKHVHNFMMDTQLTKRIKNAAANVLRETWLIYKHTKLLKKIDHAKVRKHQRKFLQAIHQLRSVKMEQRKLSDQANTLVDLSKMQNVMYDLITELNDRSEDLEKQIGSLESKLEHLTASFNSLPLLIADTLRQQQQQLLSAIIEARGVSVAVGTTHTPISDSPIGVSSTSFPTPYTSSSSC
Chain of Small conductance calcium-activated potassium channel protein 1 (Q92952 whole entry): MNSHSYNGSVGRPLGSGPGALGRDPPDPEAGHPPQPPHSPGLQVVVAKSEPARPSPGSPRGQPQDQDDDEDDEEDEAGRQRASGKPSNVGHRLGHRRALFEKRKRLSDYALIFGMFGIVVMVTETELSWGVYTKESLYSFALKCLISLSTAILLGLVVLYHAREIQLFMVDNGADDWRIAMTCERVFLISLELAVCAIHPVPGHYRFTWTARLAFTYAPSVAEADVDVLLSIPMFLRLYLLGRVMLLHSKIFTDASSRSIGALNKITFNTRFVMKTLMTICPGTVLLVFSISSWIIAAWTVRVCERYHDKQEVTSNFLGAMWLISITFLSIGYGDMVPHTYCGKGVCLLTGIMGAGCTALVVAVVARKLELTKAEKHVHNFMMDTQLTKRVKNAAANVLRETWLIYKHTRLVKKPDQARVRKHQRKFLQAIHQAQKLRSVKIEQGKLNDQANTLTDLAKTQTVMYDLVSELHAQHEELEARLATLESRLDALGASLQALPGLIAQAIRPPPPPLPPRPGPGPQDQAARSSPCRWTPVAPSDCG
Chain of Small conductance calcium-activated potassium channel protein 2 (Q9H2S1 whole entry): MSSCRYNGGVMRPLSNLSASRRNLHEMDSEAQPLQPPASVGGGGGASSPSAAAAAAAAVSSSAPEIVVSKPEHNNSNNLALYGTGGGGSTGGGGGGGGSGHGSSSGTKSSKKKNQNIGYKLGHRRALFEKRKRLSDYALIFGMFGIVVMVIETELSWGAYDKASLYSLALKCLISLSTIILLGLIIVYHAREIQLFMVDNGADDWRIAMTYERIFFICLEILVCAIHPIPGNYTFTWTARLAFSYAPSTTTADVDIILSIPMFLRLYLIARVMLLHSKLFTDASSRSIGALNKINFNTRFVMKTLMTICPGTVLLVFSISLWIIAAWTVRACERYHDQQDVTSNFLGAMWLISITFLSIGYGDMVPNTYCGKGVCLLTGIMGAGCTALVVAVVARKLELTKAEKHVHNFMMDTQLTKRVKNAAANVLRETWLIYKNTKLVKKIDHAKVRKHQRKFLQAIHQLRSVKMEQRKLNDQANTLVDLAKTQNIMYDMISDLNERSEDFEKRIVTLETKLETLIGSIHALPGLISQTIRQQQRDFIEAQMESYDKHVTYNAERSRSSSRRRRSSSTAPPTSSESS

SMILES	Kd [1] [nM]	other results
c1cc2cc(c1)C[n+]1ccc(c3ccccc31)NCc1ccc(cc1)CNc1cc[n+](c3ccccc13)C2	2.7	
c1ccc2c(c1)c1cc[n+]2CCCCC[n+]2ccc(c3ccccc32)NCCCCCN1	0.43	
c1ccc(CCc2nc3ccccc3[nH]2)cc1	> 10000	
Cc1cc(NC2CCCCC2)nc(-n2nc(C)cc2C)n1		Activity [2]: Active
Brc1ccc2c(c1)C(Nc1nc3ccccc3[nH]1)CCC2 (stereo not given)	11	
Clc1ccc(CNc2nc3ccccc3[nH]2)cc1Cl	200	
Clc1cccc2c1C(Nc1nc3ccccc3[nH]1)CCC2 (stereo not given)	27	
COc1ccc2c(c1)C(Nc1nc3ccccc3[nH]1)CCC2 (stereo not given)	61	
Cc1cc(N)c2ccccc2[n+]1CCCCCCCCCC[n+]1c(C)cc(N)c2ccccc21 [DEQUALINIUM CHLORIDE]	180	
c1ccc(C2CCCCN2c2nc3ccccc3[nH]2)cc1 (stereo not given)	750	
c1ccc2c(c1)CCC(Nc1nc3ccccc3[nH]1)C2 (stereo not given)	2000	
c1ccc2c(c1)CCCCC2Nc1nc2ccccc2[nH]1 (stereo not given)	590	
c1ccc2c(c1)CCN(c1nc3ccccc3[nH]1)C2	14000	
c1ccc(CNc2nc3ccccc3[nH]2)cc1	2700	
Cc1ccc2c(c1)C(Nc1nc3ccccc3[nH]1)CCC2 (stereo not given)	20	
O=C1Nc2c(ccc(Cl)c2Cl)/C1=N\O		Activity [2]: Active
COc1cc2c3cc1Oc1cc(ccc1O)C[C@@H]1c4c(cc(OC)c(O)c4Oc4ccc(cc4)C[C@@H]3N(C)CC2)CC[N+]1(C)C	16000	
C[N+]1(C)CCc2cc3c(cc2[C@H]1[C@@H]1OC(=O)c2c1ccc1c2OCO1)OCO3		IC50 [1]: 7000 nM
c1ccc2c(c1)OCCC2Nc1nc2ccccc2[nH]1 (stereo not given)	> 10000	
c1ccc2c(c1)CCC[C@H]2Nc1nc2ccccc2[nH]1	77	Kd [3]: 430 nM; inhibition [4]: 75%; Kd [5]: 100 nM; inhibition [6]: 45%; EC50 [7]: 400 nM; EC50 [8]: 440 nM
c1ccc2c(c1)CCCC2Nc1nc2ccccc2[nH]1 (stereo not given)	130	
COc1ccc(C[C@H]2c3cc(OC)c(OC)cc3CC[N+]2(C)C)cc1OC [LAUDANOSINE METHIODIDE]	2600	

SMILES	Kd [1] [nM]	other results
c1ccc2c(c1)CCC2Nc1nc2ccccc2[nH]1 (stereo not given)	790	
Clc1ccc2c(c1)CCCC2Nc1nc2ccccc2[nH]1 (stereo not given)	120	
Clc1ccc2c(c1)C(Nc1nc3ccccc3[nH]1)CCC2 (stereo not given)	17	
COc1ccc(CC2c3cc(OC)c(OC)cc3CC[N+]2(C)CCC(=O)OCCCCCOC(=O)CC[N+]2(C)CCc3cc(OC)c(OC)cc3C2Cc2ccc(OC)c(OC)c2)cc1OC (stereo not given) [ATRACURIUM]	6400	
Fc1ccc2c(c1)C(Nc1nc3ccccc3[nH]1)CCC2 (stereo not given)	34	
Cc1cc(C)c2c(c1)C(Nc1nc3ccccc3[nH]1)CCC2 (stereo not given)	33	
c1ccc(C2CCCN2c2nc3ccccc3[nH]2)cc1 (stereo not given)	1600	
Clc1cc2c(cc1Cl)C(Nc1nc3ccccc3[nH]1)CCC2 (stereo not given)	9.1	Kd [9]: 54 nM; Kd [10]: 60 nM; EC50 [7]: 1810 nM; Kd [11]: 47 nM; Kd [12]: 7.8 nM
c1ccc2c(c1)CC(Nc1nc3ccccc3[nH]1)C2	1700	
c1ccc(-c2ccc3c(c2)C(Nc2nc4ccccc4[nH]2)CCC3)cc1 (stereo not given)	600	
Clc1cccc2c1CCCC2Nc1nc2ccccc2[nH]1 (stereo not given)	44	
Clc1ccc(CNc2nc3ccccc3[nH]2)cc1	640	
c1ccc2c3c(ccc2c1)CCCC3Nc1nc2ccccc2[nH]1 (stereo not given)	31	
c1ccc2c(c1)SCCC2Nc1nc2ccccc2[nH]1 (stereo not given)	130	
CC1CCc2ccccc2C1Nc1nc2ccccc2[nH]1 (stereo not given)	170	
c1ccc2c(c1)CCC[C@@H]2Nc1nc2ccccc2[nH]1	450	
O=C(Nc1nc2ccccc2[nH]1)c1ccc(Cl)cc1	> 10000	
CCn1c(=O)[nH]c2ccccc21		Activity [2]: Active
CC1CCC(Nc2nc3ccccc3[nH]2)c2ccccc21 (stereo not given)	32	
c1ccc2[nH]c(NC3CCCc4sccc43)nc2c1 (stereo not given)	540	
CC(=O)O[C@H]1C[C@@H]2CC[C@@H]3[C@H](CC[C@@]4(C)[C@H]3CC[C@H]([N+]3(C)CCCCC3)[C@@H]4OC(C)=O)[C@@]2(C)C[C@@H]1[N+]1(C)CCCCC1 [PENUCURONIUM]	21000	
c1ccc2[nH]c(NC3CCCc4ccncc43)nc2c1 (stereo not given)	6500	
